In the library only some 2.3% were active in any assay of this set; here they are far more common.
TRPC4 block – TRPC4 (mouse) channel inhibition; Q9QUQ5; HEK293 TRPC4beta/mu-opioid, DAMGO-evoked Fluo4 calcium flux; hits give low values; B-score at 10 µM; 0.39% of 300,000 active; AID 2247;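 active means B-score over 3 SD under the library average, no early fluorescence shift, positive overall ratio signal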
Target sequence (Q9QUQ5 whole entry, looked up): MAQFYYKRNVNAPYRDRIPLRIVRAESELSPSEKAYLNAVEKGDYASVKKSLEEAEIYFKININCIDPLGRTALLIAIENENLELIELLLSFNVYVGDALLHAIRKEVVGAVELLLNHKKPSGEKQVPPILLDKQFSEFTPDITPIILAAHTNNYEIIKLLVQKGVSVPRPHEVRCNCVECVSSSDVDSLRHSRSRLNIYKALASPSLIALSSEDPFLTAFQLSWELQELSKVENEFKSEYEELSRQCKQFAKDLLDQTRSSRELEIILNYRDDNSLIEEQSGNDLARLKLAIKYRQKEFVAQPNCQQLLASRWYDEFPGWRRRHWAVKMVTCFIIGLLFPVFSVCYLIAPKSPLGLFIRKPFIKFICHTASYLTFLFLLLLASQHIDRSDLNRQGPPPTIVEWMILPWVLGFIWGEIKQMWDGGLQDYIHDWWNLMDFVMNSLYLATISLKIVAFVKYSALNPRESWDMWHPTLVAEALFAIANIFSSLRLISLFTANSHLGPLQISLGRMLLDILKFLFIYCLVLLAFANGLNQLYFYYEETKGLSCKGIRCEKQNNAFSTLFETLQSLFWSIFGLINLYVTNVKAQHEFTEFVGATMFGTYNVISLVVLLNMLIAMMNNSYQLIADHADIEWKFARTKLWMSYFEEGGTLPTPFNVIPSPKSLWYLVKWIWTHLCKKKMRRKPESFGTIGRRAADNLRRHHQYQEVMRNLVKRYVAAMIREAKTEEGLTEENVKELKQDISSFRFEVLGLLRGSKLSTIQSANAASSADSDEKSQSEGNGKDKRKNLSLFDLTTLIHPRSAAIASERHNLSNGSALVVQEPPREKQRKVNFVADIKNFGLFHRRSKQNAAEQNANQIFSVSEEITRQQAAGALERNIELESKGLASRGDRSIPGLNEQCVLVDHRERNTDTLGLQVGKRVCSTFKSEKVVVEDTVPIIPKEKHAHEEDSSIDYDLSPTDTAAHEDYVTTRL
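Assay system: HEK293 cells with stable TRPC4beta plus mu-opioid receptor expression. Dosing: single dose. Measured by: Fluo4 Ca2+ flux fluorescence. Also added: DAMGO in two steps, submaximal then maximal. Read-out: B score from integrated Fluo4 fluorescence ratio.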
TRPC4 act – TRPC4 (mouse) channel activation; HEK293 TRPC4beta/mu-opioid, Fluo4 calcium fluorescence; hits give high values; Q9QUQ5; 0.49% of 310,000 active; B-score at 10 µM;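 active means B-score above 5 SD of library B-scores, and initial fluorescence ratio not above library mean plus 5 SD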;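 further: positive B-score marks a calcium rise read as TRPC4 activation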
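Material: TRPC4beta and mu-opioid receptor HEK293 stable cells | Incubation: 45 min room-temperature Fluo4 loading, 110 s read | Detection: Kinetic Fluo4 calcium fluorescence | Measure: Integrated baseline-normalised fluorescence ratio, converted to per-well B score | Benchmarks: Low control buffer alone, high control maximal DAMGO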
TRPC6 inhibitor – blocks the mouse TRPC6 cation channel; Q61143; 1.1% of 310,000 active; HEK293-TRPC6, membrane potential dye, ACh-evoked depolarization; hits give low values; B-score at 10 µM;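 active means B-score under library mean minus 3 SD, initial fluorescence not abnormally high, positive integrated signal ratio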;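 further: B-score derived from integrated fluorescence ratio over the kinetic read; more negative B-score means stronger inhibition of depolarization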
DNA FID counter – counter-screen for HCV NS3 helicase inhibitors: DNA intercalator displacement. 0.17% of 290,000 active. DNA fluorescent intercalator displacement, fluorescence. AID 1845. inhibition, % at 7.9 µM; in the data active means inhibition above about 37%;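 further: 0% = vehicle and 100% = reference compound; higher means more ethidium bromide displaced from hairpin DNA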
TRPC6 activator – activators of mouse TRPC6 channel. Q61143. HEK293-TRPC6 membrane potential dye fluorescence; hits give high values. B-score at 10 µM. 0.13% of 310,000 active;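 active means B-score of the integrated fluorescence ratio above library mean plus 3 SD, and starting fluorescence ratio within library mean plus 5 SD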;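 further: higher score means more depolarization so channel activation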
TRPC4 PAM – allosteric potentiators of mouse TRPC4 channel | HEK293 TRPC4beta/mu-opioid, DAMGO EC20, Fluo-4 Ca2+ flux; hits give high values | B-score at 10 µM | 0.42% of 310,000 active;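 active means B-score of calcium response area above 5 SD of library B-scores, with initial fluorescence ratio within 5 SD of library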;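 further: B-score of integrated fluorescence ratio over time as area under calcium response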
TRPC4 sel inh 2 – second check of whether TRPC6 inhibitors also affect mouse TRPC4; shares compounds with TRPC6 inhibitor; HEK293 TRPC4/MOR, membrane potential dye fluorescence; channel activated by saturating DAMGO dose; inhibition, % at 10 µM; 42% of 920 active;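 active means compounds whose fluorescence signal differed from control wells by over 3 SD, either direction, in both duplicate plates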
TRPC4 spec – selectivity of TRPC6 inhibitors: effect on mouse TRPC4. shares compounds with TRPC6 inhibitor. HEK293 TRPC4/mu-opioid, membrane potential fluorescence. activity change, negative = inhibition, % at 10 µM. 61% of 920 active;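 active means rise or fall in signal beyond 3 SD of buffer-only wells in both replicate plates, either sign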;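 further: integrated kinetic ratio of fluorescence range over baseline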
HEK293 MPD ctr 2-1 – parental HEK293 nonspecific activity of TRPC6 inhibitors, second screen | 31% of 920 active | parental HEK293 membrane potential dye fluorescence; maximal acetylcholine challenge after compound addition | signal change vs control, % at 10 µM | AID 2779 | shares compounds with TRPC6 inhibitor;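 active means membrane potential signal moving either way by over 3 SD of the maximum-effect control, in both duplicate plates, meaning non-specific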
HEK293 MPD ctr-1 – checks TRPC6 inhibitor effects in parental HEK293 cells. membrane potential signal change, % at 10 µM. 60% of 920 active. parental HEK293 membrane potential dye fluorescence. shares compounds with TRPC6 inhibitor;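 active means membrane potential signal shifting up or down by more than 3 SD of buffer-only wells, on both duplicate plates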
HEK293 MPD ctr-2 – parental HEK293 nonspecific activity of TRPC6 modulators; membrane potential signal change, % at 10 µM; shares compounds with TRPC6 inhibitor; AID 488924; 51% of 2,400 active; membrane potential dye fluorescence;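 active means membrane potential signal moves up or down beyond 5 SD from buffer-only wells, on both duplicate plates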
HEK293 MPD ctr 2-2 – second counter-screen for TRPC6 modulators: effect in parental HEK293 cells. shares compounds with TRPC6 inhibitor. membrane potential dye fluorescence; after compound, maximal acetylcholine stimulation. 14% of 2,400 active. inhibition, % at 10 µM. AID 488926;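 active means membrane potential signal drops by more than 5 SD from the mean control signal, in both duplicate plates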;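 further: plate controls were acetylcholine ECmax control wells for no effect and buffer only wells for full effect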
TRPC4 ctr mod – mouse TRPC4 off-target activity of TRPC6 modulators | shares compounds with TRPC6 inhibitor | HEK293 TRPC4/mu-opioid, membrane potential fluorescence | percent change from control (negative = decrease, positive = increase), % at 10 µM | 69% of 2,400 active;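 active means membrane potential signal moved up or down beyond 5 SD of buffer control wells, in both duplicate plates, actives on both sides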;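 further: plate controls were assay buffer wells for no effect and DAMGO maximal-effect wells for full effect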
TRPC4 ctr inh 2 – second check of whether TRPC6 modulators also affect mouse TRPC4; shares compounds with TRPC6 inhibitor; HEK293 TRPC4/mu-opioid, membrane potential dye fluorescence; stimulated with maximal-effect DAMGO; inhibition, % at 10 µM; 55% of 2,400 active; AID 488928;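 active means drop in membrane potential signal beyond 5 SD of the control wells in both duplicate plates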;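 further: TRPC4 counter screen for TRPC6 hits run under conditions tuned for TRPC6 not TRPC4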
TRPC6 block conf – mouse TRPC6 inhibitor confirmation; 43% of 3,300 active; shares compounds with TRPC6 inhibitor; inhibition, % at 10 µM; HEK293-TRPC6, membrane potential dye, ACh-evoked depolarization;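 active means fluorescence ratio falls more than 5 SD below the full-stimulation control mean, in both duplicate runs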;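 further: integrated fluorescence ratio of peak minus minimum over baseline after agonist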
TRPC6 act conf – mouse TRPC6 activator confirmation. activation, % at 10 µM. shares compounds with TRPC6 inhibitor. HEK293-TRPC6 membrane potential dye fluorescence, FDSS. 11% of 2,800 active;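 active means ratio signal rise beyond 5 SD above unstimulated control wells' mean, seen in both duplicate runs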;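 further: plate controls were buffer EC0 wells for no effect and acetylcholine ECmax response for full effect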
Active calls of the source: *; i = inactive; . = no result shown.

SMILES | TRPC4 block | TRPC4 act | TRPC6 inhibitor | DNA FID counter | TRPC6 activator | TRPC4 PAM | TRPC4 sel inh 2 | TRPC4 spec | HEK293 MPD ctr 2-1 | HEK293 MPD ctr-1 | TRPC6 block conf | TRPC6 act conf | others
Fc1cccc(Cc2noc(CN3CCN(C4CCc5ccccc5C4)CC3)n2)c1 (configuration not stated) | i | i | -7.8* | 17 | i | i | i | 14%* | 290%* | 13%* | i | .
Cn1c(=O)c(C(=O)Nc2ccccn2)c(O)c2ccccc21 | i | i | -8.7* | -4 | i | i | i | -21%* | i | -327%* | i | i
Cc1ccc(OCC(=O)NCCC2=CCCCC2)cc1 | i | i | -5* | -25 | i | i | . | . | . | . | i | i | HEK293 MPD ctr-2=i;HEK293 MPD ctr 2-2=i;TRPC4 ctr mod=i;TRPC4 ctr inh 2=i
COc1ccc(CN2C(=O)C(Cc3ccccc3)Nc3ncnc(N4CCc5ccccc5C4)c32)cc1 (configuration not stated) | i | i | i | . | i | i | . | . | . | . | . | .
COCCn1c(=NC(=O)CCS(=O)(=O)c2ccccc2)sc2cc(F)ccc21 | i | i | i | -21 | i | i | . | . | . | . | . | .
O=c1[nH]c(C2CCCN(S(=O)(=O)c3ccccc3)C2)nc2c1nnn2Cc1cccc(Cl)c1 (configuration not stated) | i | i | i | -29 | i | i | . | . | . | . | . | .
Cc1onc(-c2ccccc2)c1C(=O)N1CCC(CO)(Cc2ccccc2)CC1 | i | i | i | -40 | i | i | . | . | . | . | . | .
CN1CCN(c2nc(-c3ccccn3)nc3ccccc23)CC1 | i | i | -16* | 21 | i | i | . | . | . | . | 74%* | i | HEK293 MPD ctr-2=-428%*;HEK293 MPD ctr 2-2=82%*;TRPC4 ctr mod=-70%*;TRPC4 ctr inh 2=72%*
CC(OC(=O)C1CCN(S(=O)(=O)c2ccc(F)cc2)CC1)C(=O)NC1CCCCC1C (configuration not stated) | i | i | i | . | i | i | . | . | . | . | . | .
O=C(Nc1ccc2oc(=O)ccc2c1)c1cccnc1 | i | i | -6.3* | 1 | i | i | . | . | . | . | i | i | HEK293 MPD ctr-2=-180%*;HEK293 MPD ctr 2-2=i;TRPC4 ctr mod=-31%*;TRPC4 ctr inh 2=i
CCN1CCN(c2nc(-c3cccnc3)nc3ccccc23)CC1 | i | i | -8.2* | 27 | i | i | . | . | . | . | 58%* | i | HEK293 MPD ctr-2=-356%*;HEK293 MPD ctr 2-2=i;TRPC4 ctr mod=-58%*;TRPC4 ctr inh 2=62%*
CCCCOC(=O)c1ccc(N)cc1 | i | i | i | -1 | i | i | . | . | . | . | . | .
CC(/C=C/c1cccc([N+](=O)[O-])c1)=N/NC(=O)c1cccnc1 | i | i | -5.9* | -5 | i | i | . | . | . | . | i | i | HEK293 MPD ctr-2=i;HEK293 MPD ctr 2-2=i;TRPC4 ctr mod=i;TRPC4 ctr inh 2=i
Cc1c(C(=O)NC(=S)NCc2cccnc2)cccc1[N+](=O)[O-] | i | i | i | -10 | i | i | . | . | . | . | . | .
CCOc1ccc(S(=O)(=O)N(CC(=O)N/N=C/c2ccc(-c3ccc([N+](=O)[O-])cc3)o2)c2ccccc2)cc1 | i | i | -5.1* | 0 | i | i | . | . | . | . | i | . | HEK293 MPD ctr-2=i;HEK293 MPD ctr 2-2=i;TRPC4 ctr mod=i;TRPC4 ctr inh 2=i
O=c1cc(CNc2ccc(Br)cc2)nc2sccn12 | i | i | -7* | 1 | i | i | . | . | . | . | i | i | HEK293 MPD ctr-2=i;HEK293 MPD ctr 2-2=i;TRPC4 ctr mod=i;TRPC4 ctr inh 2=i
Cc1ccc(N(C(=O)CCCC(=O)Nc2ccccn2)C(C(=O)NC2CCCC2)c2ccc(O)cc2)cc1C (configuration not stated) | i | i | i | -37 | i | i | . | . | . | . | . | .
CCCCNC(=O)COn1nnc2ccc(S(=O)(=O)N3CCOCC3)cc21 | i | i | i | . | i | i | . | . | . | . | . | .
Cc1ccc(C)c2[nH]c(=O)c(C(c3nnnn3Cc3ccco3)N3CCc4ccccc4C3)cc12 (configuration not stated) | i | i | i | -15 | i | 11* | . | . | . | . | . | .
CC(C)(C)c1ccc(CN2C(=O)CSC2=O)cc1 | i | i | -5.2* | -9 | i | i | . | . | . | . | i | i | HEK293 MPD ctr-2=i;HEK293 MPD ctr 2-2=i;TRPC4 ctr mod=i;TRPC4 ctr inh 2=i
O=C(CCN1CCOCC1)N1CCCC(Nc2ccc(F)cc2)C1 (configuration not stated) | i | i | i | -2 | i | i | . | . | . | . | . | .
COc1ccc(Nc2cc(C)nc3ccccc23)cc1 | -6* | i | -5.1* | 6 | i | i | . | . | . | . | i | i | HEK293 MPD ctr-2=-132%*;HEK293 MPD ctr 2-2=i;TRPC4 ctr mod=-21%*;TRPC4 ctr inh 2=48%*
CC(C)N1CCC(N2CCN(Cc3ccc(-c4ccc(Cl)cc4)o3)CC2CCO)CC1 (configuration not stated) | i | i | i | 13 | i | i | . | . | . | . | . | .
CCCCOC(=O)c1ccc(NC(=O)COC(=O)C2CSC3(C)CCC(=O)N23)cc1 (configuration not stated) | i | i | -5.7* | . | i | i | . | . | . | . | 75%* | . | HEK293 MPD ctr-2=i;HEK293 MPD ctr 2-2=i;TRPC4 ctr mod=i;TRPC4 ctr inh 2=i
Nc1cc(=O)nc(SCC(=O)N2CCN(c3ccccc3)CC2)n1-c1ccccc1 | i | i | i | -29 | i | i | . | . | . | . | . | .
Cc1ccc(-n2nc3c(=O)n(CCCC(=O)NCCc4ccccc4C)nc(C)c3c2C)cc1 | i | i | i | -57 | i | i | . | . | . | . | . | .
